# Source: PubChem BioAssay (Broad Institute)
# MLL AF4-AF9 inh = MLL-AF4/AF9 protein interaction inhibition. AlphaScreen, biotin-AF4 peptide binding to FLAG-AF9. inhibition, % at 10 µM. 350,000 compounds, 0.47% hits. AID 651704;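 active = every replicate reaching a set inhibition limit, whatever the replicate mean, cut at about 25% in these data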
# XiGFP reactiv = reactivates the inactive X chromosome in mouse fibroblasts | 360,000 compounds, 0.055% hits | activation, % at 7.58 µM | XiGFP mouse fibroblasts, % GFP-positive cells imaging, 3 d; cells co-treated with 5-aza-dC sensitizer; scaled so ellipticine positive control = 100%;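 active = mean normalized replicate activation at least 10% and every replicate at or above 10%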
#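 Material: XiGFP fibroblasts, SV40-immortalized; Buffer or medium: DMEM containing 5-aza-dC; Compound dosing: single point; Times: 3 days compound exposure.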
# S100A4 MyoIIA = S100A4-myosin IIA interaction inhibition. inhibition, % at 10.7 µM. 360,000 compounds, 0.14% hits. AID 652163. P26447. S100A4/TAMRA-MyoIIA peptide fluorescence polarization;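 active = mean inhibition of at least 70% across replicates, with every replicate also reaching that level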
# Target sequence (P26447 whole entry, looked up): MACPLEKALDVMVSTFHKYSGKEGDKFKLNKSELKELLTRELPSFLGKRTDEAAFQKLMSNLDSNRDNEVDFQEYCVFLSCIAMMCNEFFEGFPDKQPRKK
#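 Material: S100A4 monomer (human). Medium: Calcium-containing HEPES buffer, pH 7.2. Probe or stimulus: labelled myosin peptide probe, 5 nM. Compound dosing: one concentration per compound. Timing: polarization read 5 min after assay mix addition, stable 5–60 min. Benchmarks: DMSO as neutral control, TFP as positive control.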
# Casp6 inh = blocks human caspase-6 cleavage activity | 350,000 compounds, 0.53% hits | inhibition, % at 12.5 µM | purified caspase-6, Z-VEID-R110 cleavage fluorescence | P55212 | AID 686996;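 active = mean inhibition across replicates at least about 35%, with every replicate also reaching that limit, limit read from the data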
# RAD54 branch = RAD54 (human) branch migration inhibition | Q92698 | inhibition, % at 10.4 µM | RAD54 Holliday junction branch migration, FAM/BHQ fluorescence | AID 602329 | 360,000 compounds, 0.14% hits;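 active = mean normalized replicate activity at least 40 and at least half of replicates scoring 40 or more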;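 also: inhibitors cause a drop in the FAM fluorescence signal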
# RAD52 anneal inh = inhibitors of human RAD52 DNA annealing. P43351. recombinant RAD52 DNA annealing, FRET fluorescence. inhibition, % at 18.7 µM. 360,000 compounds, 0.46% hits;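 active = every replicate showing at least 50% inhibition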
# Target sequence (P43351 whole entry, looked up): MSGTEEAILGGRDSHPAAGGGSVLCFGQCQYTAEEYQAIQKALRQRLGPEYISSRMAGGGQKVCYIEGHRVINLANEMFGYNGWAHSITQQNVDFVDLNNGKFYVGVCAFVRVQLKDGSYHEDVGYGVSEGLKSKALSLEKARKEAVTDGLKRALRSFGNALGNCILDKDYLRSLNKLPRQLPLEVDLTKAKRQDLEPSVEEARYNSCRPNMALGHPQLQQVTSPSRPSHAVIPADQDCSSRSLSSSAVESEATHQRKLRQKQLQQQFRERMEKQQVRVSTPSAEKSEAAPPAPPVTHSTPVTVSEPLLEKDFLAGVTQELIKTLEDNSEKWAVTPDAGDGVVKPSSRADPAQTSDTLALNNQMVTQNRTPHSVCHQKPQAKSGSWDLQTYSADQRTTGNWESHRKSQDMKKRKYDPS
# Numbers stand for hits; – = inactive; · = not tested or not shown. Hits are enriched below; roughly 1.3% of the tested compounds scored in any of these assays.
SMILES,MLL AF4-AF9 inh,XiGFP reactiv,S100A4 MyoIIA,Casp6 inh,RAD54 branch,RAD52 anneal inh
C[C@@H](NC(=O)C[C@H]1CC[C@H](NC(=O)C2CC2)[C@@H](CO)O1)c1ccccc1,–,–,–,–,–,–
C[C@H](CO)N1C[C@H](C)[C@H](CN(C)Cc2ccccc2)OCCCC[C@H](C)Oc2ccc(NS(=O)(=O)c3ccc(F)cc3)cc2C1=O,37,–,–,–,–,77
Cc1cccc(NC(=O)CNC(=O)c2ccccc2Cl)n1,–,–,99,–,–,–
S=C(NC1CC1)SCc1ccco1,–,–,–,53.2,–,–
C=C(C)C(=O)Nc1cccc(C2=NOC3(C2)C[C@H](C(N)=O)N(C(=O)COc2ccc(Cl)cc2)C3)c1 (stereo not given in full),–,–,–,51,–,–
Cc1cc(-c2ccccc2)nc(N/N=C/c2ccc(O)cc2O)n1,–,–,–,–,–,–
O=C(Cc1ccccc1)N[C@H]1C=C[C@@H](CC(=O)N2CCOCC2)O[C@H]1CO,–,–,–,–,–,–
C[C@H](CO)N1C[C@H](C)[C@H](CN(C)C(=O)CCCN(C)C)OCCCC[C@H](C)Oc2ccc(NS(=O)(=O)c3ccccc3)cc2C1=O,–,–,–,–,–,–
CCCNC(=O)Nc1ccc2c(c1)C(=O)N(C)C[C@@H](OC)[C@@H](C)CN(CCC)[C@H](C)CO2,–,–,–,–,–,–
COc1ccc(NC(=O)N(C)C[C@H]2Oc3ncc(-c4ccc(C#N)cc4)cc3C(=O)N([C@H](C)CO)C[C@@H]2C)cc1,–,–,–,–,–,–
CCCC(=O)Nc1ccc2c(c1)C(=O)N(C)C[C@H](OC)[C@H](C)CN(Cc1ccccc1)[C@@H](C)CO2,–,–,98,–,–,–
CC(C)NC(=O)Nc1ccc2c(c1)C(=O)N(C)C[C@@H](C)[C@@H](CN(C)S(C)(=O)=O)O2,·,–,·,·,·,·
CC(C)C#Cc1ccc2c(c1)O[C@@H](CN(C)C(=O)c1cnccn1)[C@H](C)CN([C@@H](C)CO)S2(=O)=O,–,–,–,–,–,–
Cc1ccc(NC(=O)COCC(=O)Nc2ccc(C)cc2)cc1,–,–,–,–,–,–
O=[N+]([O-])c1ccc(/C=N/NC(=S)Nc2ccc(Cl)cc2Cl)s1,–,12.8,–,–,–,–
O=C(O)C(Cc1ccccc1)N1C(=O)/C(=C/C=C/c2ccco2)SC1=S (stereo not given),–,–,–,91,–,–
CC(C)c1ccc(-c2nnc(SCC(=O)NC3CC3)n2C)cc1,–,–,–,52.9,–,–
CO[C@@H]1CN(C)C(=O)c2cc(NS(C)(=O)=O)ccc2OC[C@@H](C)N(C)C[C@H]1C,–,–,–,–,–,–
CO[C@H]1CN(C)C(=O)c2cc(NC(=O)c3ccccc3)ccc2OC[C@@H](C)N(C)C[C@H]1C,–,–,–,–,–,–
O=C1S/C(=C\C=C\c2ccco2)C(=O)N1c1ccc(O)cc1,–,–,–,43,·,–
Cc1noc(C)c1NC(=O)N(C)C[C@H]1Oc2c(NC(=O)Nc3ccc(C(F)(F)F)cc3)cccc2C(=O)N([C@@H](C)CO)C[C@@H]1C,–,–,–,–,–,–
COCC(=O)N(C)C[C@@H]1Oc2ncc(-c3ccc(C)cc3)cc2C(=O)N([C@@H](C)CO)C[C@@H]1C,–,–,–,–,–,–
CN(C)c1ccc2c(c1)[C@@H]1C[C@@H](CC(=O)NCc3ccccn3)O[C@@H](CO)[C@@H]1O2,–,–,–,40.4,–,–
O=[N+]([O-])c1ccccc1S(=O)(=O)Nc1nc2ccccc2s1,–,–,–,44,–,–
COc1ccccc1N1CCN(C2=Nc3cccc4cccc2c34)CC1,30.0,–,–,–,–,–
SMILES,MLL AF4-AF9 inh,XiGFP reactiv,S100A4 MyoIIA,Casp6 inh,RAD54 branch,RAD52 anneal inh
O=C(Nc1cccc(Cl)c1)N1[C@@H]2CNC[C@H]1C2c1ccc(-c2ccccc2)cc1 (stereo not given in full),–,–,–,–,·,53
CCCNC(=O)Nc1ccc2c(c1)OC[C@@H](C)N(C(=O)C1CC1)C[C@@H](C)[C@@H](OC)CN(C)C2=O,–,–,–,–,–,–
CC(C)Nc1nc(NCCN2CCCC2)c2sc(-c3ccccc3)cc2n1,–,–,–,–,–,76
C#CCOCCOCCOCCNc1nc(N2CCN(C(=O)C([C@@H](C)O)n3cc([C@@H](N)CCCCN)nn3)CC2)nc(N2CCN(C(=O)[C@H](CO)n3cc([C@@H](N)C(C)C)nn3)CC2)n1 (stereo not given in full),54,–,–,–,–,58
CCCN1C[C@H](C)[C@H](OC)CN(C)C(=O)c2ccc(NC(=O)CC)cc2OC[C@H]1C,·,–,·,·,·,·
COc1cc(/C=N/NC(=O)c2ccc(NS(=O)(=O)c3cccs3)cc2)cc(OC)c1O,–,–,–,–,–,–
O=C(O)CN1C(=O)/C(=C\c2cc([N+](=O)[O-])ccc2OCc2ccccc2Cl)SC1=S,–,–,–,36,–,–
CC(C)n1c(O)c(N=NC(=O)C2COc3ccccc3O2)c2ccccc21 (stereo not given),39,–,–,–,–,–
Cc1sc(N/N=C/c2ccco2)nc1-c1ccccc1,25,–,–,–,·,–
CCOC(=O)c1c(C)oc2c1c(C=NCc1ccccn1)c(O)c1ccccc12,–,–,–,60,·,–
C=C(C)C(=O)Nc1cccc(C2=NOC3(C2)C[C@@H](C(N)=O)N(C(=O)/C=C/CC)C3)c1 (stereo not given in full),–,–,–,44,–,–
CCN(CCCNC(=O)c1cc2c(-c3cccc(OC)c3)nn(C)c2s1)Cc1ccccc1,–,–,–,–,–,–
C[C@@H]1CN([C@@H](C)CO)C(=O)c2cc(N(C)C)ccc2O[C@H]1CN(C)Cc1ccc(Oc2ccccc2)cc1,44.6,–,–,–,–,–
CC(C)NC(=O)N(C)C[C@@H]1Oc2ccc(NS(=O)(=O)c3cccs3)cc2C(=O)N([C@H](C)CO)C[C@@H]1C,·,–,·,·,·,·
CCOC(=O)c1c(C)oc2c1cc(NS(=O)(=O)c1ccc(C(=O)O)cc1)c1ccccc12,–,–,–,62,–,–
Cc1ccc([N+](=O)[O-])c(NC(=O)COC(=O)C2CC3CCCC(C2)C3=O)c1C (stereo not given),–,–,–,–,–,–
C=C(C)C(=O)Nc1cccc(C2=NOC3(C2)C[C@H](C(N)=O)N(C(=O)/C=C/C)C3)c1 (stereo not given in full),–,–,–,53,–,–
COC1=C(Nc2ccc(C)cc2)C(=O)c2ccccc2C1=O,36.9,–,–,–,·,–
Cc1noc(C)c1NC(=O)N[C@@H]1CC[C@H](CCNC(=O)C2CCOCC2)O[C@@H]1CO,–,–,98.3,–,–,–
